# Reference: ChEMBL document CHEMBL3227941, “3-Substituted adenines. In vitro enzyme inhibition and antiviral activity” (J Med Chem, 1979)
# The source made the active and inactive calls. The calls are words filed in the database; no cut-off is given here.
# Assays:
# [1] = test system: Vaccinia virus; test: Antiviral activity against Vaccinia virus infected in African green monkey BSC-1 cells assessed as inhibition of virus multiplication at 12 ug/ml after 96 hrs by plaque reduction assay; type: functional; conditions: Orthopoxvirus vaccinia, BSC-1, 96 h
# [2] = test system: Human alphaherpesvirus 1; test: Antiviral activity against HSV1 infected in African green monkey BSC-1 cells assessed as inhibition of virus multiplication at 6 ug/ml after 96 hrs by plaque reduction assay; type: functional; conditions: Human alphaherpesvirus 1, BSC-1, 96 h
# [3] = target: T1, Dopamine beta-hydroxylase (Bos taurus, UniProt P15101); test: Inhibition of bovine adrenal medullae dopamine-beta-hydroxylase; set-up: species or system Adrenal medulla; conditions: read-out: I50 (converted)
# T1 sequence (P15101 whole entry): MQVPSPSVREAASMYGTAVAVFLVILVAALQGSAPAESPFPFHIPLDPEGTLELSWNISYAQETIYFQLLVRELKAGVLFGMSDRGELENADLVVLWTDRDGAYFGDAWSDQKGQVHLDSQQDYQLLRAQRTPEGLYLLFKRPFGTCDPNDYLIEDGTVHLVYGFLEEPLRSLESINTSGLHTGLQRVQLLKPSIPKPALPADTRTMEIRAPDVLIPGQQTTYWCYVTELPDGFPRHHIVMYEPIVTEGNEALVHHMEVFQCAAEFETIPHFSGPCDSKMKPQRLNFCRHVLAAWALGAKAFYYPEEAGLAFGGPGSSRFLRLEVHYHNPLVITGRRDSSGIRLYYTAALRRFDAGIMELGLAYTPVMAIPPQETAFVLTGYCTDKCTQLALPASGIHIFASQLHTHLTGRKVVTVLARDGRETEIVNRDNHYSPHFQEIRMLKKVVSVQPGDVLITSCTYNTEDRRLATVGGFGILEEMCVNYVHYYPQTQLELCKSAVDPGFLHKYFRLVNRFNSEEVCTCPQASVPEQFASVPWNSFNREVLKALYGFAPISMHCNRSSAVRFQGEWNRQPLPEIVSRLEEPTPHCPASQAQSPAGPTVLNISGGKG
# [4] = test system: Human alphaherpesvirus 1; test: Antiviral activity against HSV1 infected in African green monkey BSC-1 cells assessed as inhibition of virus multiplication at 25 ug/ml after 96 hrs by plaque reduction assay; type: functional; conditions: Human alphaherpesvirus 1, BSC-1, 96 h
# [5] = Cytotoxicity against Vaccinia virus infected African green monkey BSC1 cells at 100 ug/ml; type: cell-based; conditions: chlorocebus aethiops, bsc-1
# [6] = test system: Human alphaherpesvirus 1; test: Antiviral activity against HSV1 infected in African green monkey BSC-1 cells assessed as inhibition of virus multiplication at 12 ug/ml after 96 hrs by plaque reduction assay; type: functional; conditions: Human alphaherpesvirus 1, BSC-1, 96 h
# [7] = test system: Vaccinia virus; test: Antiviral activity against Vaccinia virus infected in African green monkey BSC-1 cells assessed as inhibition of virus multiplication at 25 ug/ml after 96 hrs by plaque reduction assay; type: functional; conditions: Orthopoxvirus vaccinia, BSC-1, 96 h
# [8] = test system: Vaccinia virus; test: Antiviral activity against Vaccinia virus infected in African green monkey BSC-1 cells assessed as inhibition of virus multiplication at 50 ug/ml after 96 hrs by plaque reduction assay; type: functional; conditions: Orthopoxvirus vaccinia, BSC-1, 96 h
# [9] = test system: Human alphaherpesvirus 1; test: Antiviral activity against HSV1 infected in African green monkey BSC-1 cells assessed as inhibition of virus multiplication at 50 ug/ml after 96 hrs by plaque reduction assay; type: functional; conditions: Human alphaherpesvirus 1, BSC-1, 96 h
# [10] = test system: Vaccinia virus; test: Antiviral activity against Vaccinia virus infected in African green monkey BSC-1 cells assessed as inhibition of virus multiplication at 6 ug/ml after 96 hrs by plaque reduction assay; type: functional; conditions: Orthopoxvirus vaccinia, BSC-1, 96 h
# [11] = test system: Vaccinia virus; test: Antiviral activity against Vaccinia virus infected in African green monkey BSC-1 cells assessed as inhibition of virus multiplication at 3 ug/ml after 96 hrs by plaque reduction assay; type: functional; conditions: Orthopoxvirus vaccinia, BSC-1, 96 h
# [12] = test system: Vaccinia virus; test: Antiviral activity against Vaccinia virus infected in African green monkey BSC-1 cells assessed as inhibition of virus multiplication at 100 ug/ml after 96 hrs by plaque reduction assay; type: functional; conditions: Orthopoxvirus vaccinia, BSC-1, 96 h
# [13] = Cytotoxicity against HSV1 infected African green monkey BSC1 cells at 50 ug/ml; type: cell-based; conditions: chlorocebus aethiops, bsc-1
# [14] = Cytotoxicity against Vaccinia virus infected African green monkey BSC1 cells at 50 ug/ml; type: cell-based; conditions: chlorocebus aethiops, bsc-1
# [15] = Cytotoxicity against Vaccinia virus infected African green monkey BSC1 cells at 25 ug/ml; type: cell-based; conditions: chlorocebus aethiops, bsc-1
# [16] = Cytotoxicity against HSV1 infected African green monkey BSC1 cells at 25 ug/ml; type: cell-based; conditions: chlorocebus aethiops, bsc-1
# [17] = test system: Vaccinia virus; test: Antiviral activity against Vaccinia virus infected in mouse assessed as assessed as protection against viral infection; type: functional, organism-based; conditions: Orthopoxvirus vaccinia
# [18] = test system: Human alphaherpesvirus 1; test: Antiviral activity against HSV1 infected in mouse assessed as assessed as protection against viral infection; type: functional, organism-based
# [19] = test system: Sus scrofa; test: Toxicity in Transmissible gastroenteritis virus infected pig at 25 mg/animal administered 3 times per day; type: organism-based; conditions: in vivo
# In short: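 Piglets (4-5 lb), four per treated group with two untreated controls, were given 25 mg/pig three times a day and challenged with virus. Body weight was followed from 24 h after challenge through 48 h, and animals were watched for signs of illness and for deaths.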
# [20] = test system: Transmissible gastroenteritis virus; test: Antiviral activity against Transmissible gastroenteritis virus infected in pig at 25 mg/animal administered 3 times per day; type: functional, organism-based
# In short: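 Piglets weighing 4-5 lb dosed at 25 mg/pig three times daily and challenged with virus. Weight and survival monitored against untreated controls over 72 h.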
SMILES,inhibition at 12 µg/mL [1],inhibition at 6 µg/mL [2],IC50 [3],inhibition at 25 µg/mL [4],Activity [5],inhibition at 12 µg/mL [6],inhibition at 25 µg/mL [7],inhibition at 50 µg/mL [8],inhibition at 50 µg/mL [9],inhibition at 6 µg/mL [10],inhibition at 3 µg/mL [11],inhibition at 100 µg/mL [12],Activity [13],Activity [14],Activity [15],Activity [16],Activity [17],Activity [18],Activity [19],Activity [20]
Cc1ccccc1Cn1cnc(N)c2ncnc1-2,0%,0%,836 µM,0%,Toxic,0%,0%,0%,30%,,,,,,,,,,,
Nc1ncn(Cc2ccccc2Cl)c2ncnc1-2,0%,0%,770 µM,100%,Toxic,42%,0%,100%,100%,0%,0%,,,,,,,,,
CCCn1cnc(N)c2ncnc1-2 [3-PROPYLADENINE],0%,0%,1130 µM,0%,,0%,0%,0%,0%,0%,,0%,,,,,,,,
Nc1ncn(Cc2ccccc2)c2ncnc1-2 [3-BENZYLADENINE],0%,0%,8.88 µM,0%,,0%,0%,3%,0%,,,3%,,,,,,,,
CCCCn1cnc(N)c2ncnc1-2 [3-BUTYLADENINE],0%,0%,105 µM,0%,,0%,0%,0%,0%,,,1%,,,,,,,,
Nc1ncn(CC2CCCCC2)c2ncnc1-2,0%,0%,8.65 µM,0%,,0%,0%,7%,0%,,,,,,,,,,,
CC(C)CCn1cnc(N)c2ncnc1-2,0%,0%,974 µM,0%,,0%,7%,7%,27%,0%,,8%,,,,,,,,
Nc1ncn(Cc2cccc(Cl)c2)c2ncnc1-2,0%,0%,7.7 µM,0%,,0%,16%,37%,45%,0%,,100%,,,,,,,,
CCn1cnc(N)c2ncnc1-2 [3-ETHYLADENINE],0%,0%,> 1230 µM,0%,,0%,0%,0%,0%,0%,,0%,,,,,,,,
Nc1ncn(Cc2ccc(Cl)c(Cl)c2)c2ncnc1-2,100%,0%,6.8 µM,27%,Toxic,0%,,,,87%,47%,,Toxic,Toxic,Toxic,,,,,
Cc1ccc(Cn2cnc(N)c3ncnc2-3)cc1C,0%,0%,79 µM,,Toxic,42%,,,,0%,0%,,Toxic,Toxic,Toxic,Toxic,,,,
CCCCCn1cnc(N)c2ncnc1-2,33%,0%,2.44 µM,0%,,0%,35%,72%,3%,,,96%,,,,,,,,
Nc1ncn(Cc2ccco2)c2ncnc1-2,,0%,,0%,,0%,0%,0%,0%,,,0%,,,,,,,,
Nc1ncn(Cc2ccc(Cl)cc2)c2ncnc1-2,51%,0%,77 µM,0%,Toxic,0%,70%,100%,15%,,,,,,,,,,,
Nc1ncn(Cc2ccccc2Br)c2ncnc1-2,34%,71%,658 µM,100%,Toxic,100%,100%,100%,100%,0%,0%,,,,,,inactive,inactive,Toxic,inactive
Nc1ncn(Cc2ccc(Cl)cc2Cl)c2ncnc1-2,0%,0%,680 µM,20%,Toxic,0%,,,,0%,,,Toxic,Toxic,Toxic,,,,,
CCCCCCn1cnc(N)c2ncnc1-2,27%,0%,4.56 µM,0%,Toxic,0%,77%,100%,16%,,,,,,,,,,,
Cc1ccc(Cn2cnc(N)c3ncnc2-3)cc1,0%,0%,83.6 µM,0%,Toxic,0%,8%,10%,0%,,,,,,,,,,,
Cc1cccc(Cn2cnc(N)c3ncnc2-3)c1,0%,0%,83.6 µM,0%,Toxic,0%,0%,0%,9%,,,,,,,,,,,
Nc1ncn(Cc2cccc(C(F)(F)F)c2)c2ncnc1-2,,,68.2 µM,,,,,,,,,,,,,,,,,
